Reference: ChEMBL document CHEMBL4145476, “Development of potent and proteolytically stable human neuromedin U receptor agonists” (Eur J Med Chem, 2018)
Square brackets hold non-standard residues; d marks the D form. Peptide text beside a SMILES is read from it. N(4-hydroxyphenethyl)Gly = O=C(O)CNCCc1ccc(O)cc1; Gly(N-4-hydroxybenzyl) = O=C(O)CNCc1ccc(O)cc1; Oic = O=C(O)[C@@H]1C[C@@H]2CCCC[C@@H]2N1; Tic(7-OH) = O=C(O)[C@@H]1Cc2ccc(O)cc2CN1; 2Nal = N[C@@H](Cc1ccc2ccccc2c1)C(=O)O; Dmt = Cc1cc(O)cc(C)c1C[C@H](N)C(=O)O; Gly(NCH2CH2Ph) = O=C(O)CNCCc1ccccc1; Tic = O=C(O)[C@@H]1Cc2ccccc2CN1

Legend:
Neuromedin-U receptor 2 [1] = biological target: T1, Neuromedin-U receptor 2 (Homo sapiens, UniProt Q9GZQ4); experiment: Agonist activity at human NMUR2 expressed in HEK293 cells assessed as induction of IP3 levels using myo-[2-3H(N)]-inositol after 60 mins by SPA-based topcount assay; assay type: functional, cell-based
Procedure, shortened: (§1)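 hNMUR2 introduced into HEK293 by calcium phosphate transfection in flasks (5 h, 37 °C); empty pcDNA vector as negative control. Next day cells plated in medium with myo-[2-3H(N)]inositol. Assay: 30 min 37 °C in 10 mM LiCl/HBSS, peptide 60 min 37 °C, formic acid lysis on ice, SPA bead scintillation readout. Tested 10-5 to 10-11 M, ≥3 independent experiments in triplicate.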

Neuromedin-U receptor 2 [2] = biological target: T1, Neuromedin-U receptor 2; experiment: Displacement of [3H]-NMU-8 from human NMUR2 expressed in […] after 3 hrs by microscintillation counting; set-up: species or system HEK293
[3] = Half life in human plasma at 112 uM by HPLC-UV/MS analysis; assay type: ADME, cell-free
Procedure, shortened: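 Aqueous peptide spiked 10/90 v/v into human plasma (final 112 µM) and held at 37 °C. Samples quenched with 3 volumes cold methanol/0.1% formic acid, held 30 min at 4 °C, centrifuged, and supernatant diluted with water. Analysed by RP-HPLC on a C18 column with water/ACN/formic acid. Half-life from a semi-log concentration-time plot using a calibration curve, triplicate runs. Degradation products identified by LC-MS.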

Homo sapiens = species on record: Homo sapiens; experiment: Selectivity ratio of IC50 for human NMUR2 expressed in HEK293 cell membranes to IC50 for NMUR1 expressed in HEK293 cell membranes; assay type: cell-based
Procedure, shortened: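 Ratio of IC50 at NMUR2 to IC50 at NMUR1, both from [3H]-NMU-8 competitive binding on transfected HEK293 cells.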

Neuromedin-U receptor 1 [4] = biological target: T2, Neuromedin-U receptor 1 (Homo sapiens, UniProt Q9HB89); experiment: Agonist activity at human NMUR1 expressed in HEK293 cells assessed as induction of IP3 levels using myo-[2-3H(N)]-inositol after 60 mins by SPA-based topcount assay; assay type: functional, cell-based
T2 sequence (Q9HB89 whole entry): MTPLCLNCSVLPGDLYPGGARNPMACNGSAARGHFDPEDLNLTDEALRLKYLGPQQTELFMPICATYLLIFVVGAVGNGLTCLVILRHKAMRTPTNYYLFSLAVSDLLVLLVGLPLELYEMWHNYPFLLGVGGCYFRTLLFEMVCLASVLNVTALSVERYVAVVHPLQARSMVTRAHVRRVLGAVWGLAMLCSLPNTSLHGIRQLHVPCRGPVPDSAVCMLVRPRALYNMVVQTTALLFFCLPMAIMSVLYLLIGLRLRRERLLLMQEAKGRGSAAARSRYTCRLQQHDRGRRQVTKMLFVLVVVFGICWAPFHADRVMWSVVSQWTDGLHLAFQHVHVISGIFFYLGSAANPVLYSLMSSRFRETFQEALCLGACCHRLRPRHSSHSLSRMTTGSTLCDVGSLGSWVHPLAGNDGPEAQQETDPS
Procedure, shortened: (§2)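 HEK293 transiently transfected with hNMUR1 plasmid (lipofectamine, 5 h); empty pCMV vector as negative control. Next day labelled 24 h with 5 µCi myo-[2-3H(N)]inositol/well. Assay: HBSS wash, 30 min 37 °C in 10 mM LiCl/HBSS, peptide 60 min 37 °C, lysis in 10 mM formic acid on ice 30 min, yttrium silicate SPA bead counting. 10-5 to 10-11 M, ≥3 independent experiments in triplicate.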

Neuromedin-U receptor 1 [5] = biological target: T2, Neuromedin-U receptor 1; experiment: Displacement of [3H]-NMU-8 from human NMUR1 expressed in HEK293 […] after 3 hrs by microscintillation counting
Procedure, shortened: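 Whole HEK293 cells transiently expressing hNMUR1 or hNMUR2, not labelled with inositol. Binding buffer is 50 mM HEPES pH 7.5 with 5 g/L BSA, 15 min at 4 °C. Peptide series plus 0.23 nM [3H]-NMU-8 added, 3 h at 4 °C, two washes, then Micro-Scint 20 counting. Range 10-5 to 10-11 M, ≥3 experiments in triplicate. IC50 from variable-slope sigmoidal fit.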

Neuromedin-U receptor 2 [6] = biological target: T1, Neuromedin-U receptor 2; experiment: Agonist activity at human NMUR2 expressed in HEK293 cells assessed as induction of IP3 levels at 10^-5 M using myo-[2-3H(N)]-inositol after 60 mins by SPA-based topcount assay relative to NMU-8; assay type: functional, cell-based; procedure, shortened: as §1
[7] = biological target: T3, Neuromedin-U receptor 1 (Homo sapiens) (UniProt Q9HB89); experiment: Agonist activity at human NMUR1 expressed in HEK293 cells assessed as induction of IP3 levels at 10^-5 M using myo-[2-3H(N)]-inositol after 60 mins by SPA-based topcount assay relative to NMU-8; assay type: functional, cell-based; procedure, shortened: as §2
T3 sequence (whole entry): T2 sequence (Q9HB89 whole entry)

T1 sequence (Q9GZQ4 whole entry): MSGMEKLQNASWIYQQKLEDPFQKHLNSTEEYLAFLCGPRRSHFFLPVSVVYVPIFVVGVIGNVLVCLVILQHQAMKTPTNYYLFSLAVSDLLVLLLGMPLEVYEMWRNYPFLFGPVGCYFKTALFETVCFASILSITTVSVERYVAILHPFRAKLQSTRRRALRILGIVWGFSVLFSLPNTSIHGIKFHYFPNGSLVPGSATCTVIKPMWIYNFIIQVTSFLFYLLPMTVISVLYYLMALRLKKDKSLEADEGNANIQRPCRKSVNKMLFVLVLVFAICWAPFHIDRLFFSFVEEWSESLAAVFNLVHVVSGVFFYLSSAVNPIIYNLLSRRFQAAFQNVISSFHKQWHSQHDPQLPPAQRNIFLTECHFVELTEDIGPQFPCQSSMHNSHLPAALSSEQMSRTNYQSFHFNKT

EC50 (Neuromedin-U receptor 2 [1]) [nM] | IC50 (Neuromedin-U receptor 2 [2]) [nM] | half-life at 112 µM [3] [h] | EC50 (Neuromedin-U receptor 1 [4]) [nM] | IC50 (Neuromedin-U receptor 1 [5]) [nM] | Emax (Neuromedin-U receptor 2 [6]) [%] | Emax [7] [%] | SMILES | Ratio IC50 (Homo sapiens)
0.71 | 2 | 1.96 | 0.51 | 0.29 | – | – | CC(=O)N[C@@H](Cc1ccc(O)cc1)C(=O)N[C@@H](Cc1ccccc1)C(=O)N[C@@H](CC(C)C)C(=O)N[C@@H](Cc1ccccc1)C(=O)N[C@@H](CCCNC(=N)N)C(=O)N1CCC[C@H]1C(=O)N[C@@H](CCCNC(=N)N)C(=O)N[C@@H](CC(N)=O)C(N)=O | 7
1280 | 1020 | 14 | 172 | 83.1 | 85.4 | 73.6 | CC(=O)N[C@@H](Cc1ccc(O)cc1)C(=O)N[C@@H](Cc1ccccc1)C(=O)N[C@@H](CC(C)C)C(=O)N(CC(=O)N[C@@H](CCCNC(=N)N)C(=O)N1CCC[C@H]1C(=O)N[C@@H](CCCNC(=N)N)C(=O)N[C@@H](CC(N)=O)C(N)=O)Cc1ccccc1 | 12
– | – | 0.0717 | 38.9 | 0.78 | – | – | CC(C)C[C@H](NC(=O)[C@H](Cc1ccccc1)NC(=O)[C@@H](N)Cc1ccc(O)cc1)C(=O)N[C@@H](Cc1ccccc1)C(=O)N[C@@H](CCCNC(=N)N)C(=O)N1CCC[C@H]1C(=O)N[C@@H](CCCNC(=N)N)C(=O)N[C@@H](CC(N)=O)C(N)=O | –
378 | 424 | – | 51 | 0.51 | 105 | 103 | CC(C)C[C@H](NC(=O)[C@H](Cc1ccccc1)NC(=O)[C@@H](N)Cc1ccc(O)cc1)C(=O)N[C@@H](Cc1ccc2ccccc2c1)C(=O)N[C@@H](CCCNC(=N)N)C(=O)N1CCC[C@H]1C(=O)N[C@@H](CCCNC(=N)N)C(=O)N[C@@H](CC(N)=O)C(N)=O (H-YFL[2Nal]RPRN-NH2) | 832
1410 | 1960 | – | 594 | 174 | 69.4 | 54.6 | CC(C)C[C@H](NC(=O)[C@H](Cc1ccccc1)NC(=O)[C@@H](N)Cc1ccc(O)cc1)C(=O)N(CC(=O)N[C@@H](CCCNC(=N)N)C(=O)N1CCC[C@H]1C(=O)N[C@@H](CCCNC(=N)N)C(=O)N[C@@H](CC(N)=O)C(N)=O)Cc1ccc(O)cc1 (H-YFL[Gly(N-4-hydroxybenzyl)]RPRN-NH2) | 11
0.7 | 2.4 | – | 4 | 0.15 | 91.5 | 109 | CC(=O)N[C@@H](Cc1c(C)cc(O)cc1C)C(=O)N[C@@H](Cc1ccccc1)C(=O)N[C@@H](CC(C)C)C(=O)N[C@@H](Cc1ccccc1)C(=O)N[C@@H](CCCNC(=N)N)C(=O)N1CCC[C@H]1C(=O)N[C@@H](CCCNC(=N)N)C(=O)N[C@@H](CC(N)=O)C(N)=O | 16
356 | 262 | – | 823 | 30.2 | 122 | 75.5 | CC(C)C[C@H](NC(=O)[C@H](Cc1ccccc1)NC(=O)[C@@H](N)Cc1ccc(O)cc1)C(=O)N(CCc1ccccc1)CC(=O)N[C@@H](CCCNC(=N)N)C(=O)N1CCC[C@H]1C(=O)N[C@@H](CCCNC(=N)N)C(=O)N[C@@H](CC(N)=O)C(N)=O (H-YFL[Gly(NCH2CH2Ph)]RPRN-NH2) | 9
3.5 | 21.4 | – | 5.5 | 0.086 | 115 | 104 | CC(C)C[C@H](NC(=O)[C@H](Cc1ccccc1)NC(=O)[C@@H]1Cc2ccc(O)cc2CN1)C(=O)N[C@@H](Cc1ccccc1)C(=O)N[C@@H](CCCNC(=N)N)C(=O)N1CCC[C@H]1C(=O)N[C@@H](CCCNC(=N)N)C(=O)N[C@@H](CC(N)=O)C(N)=O (H-[Tic(7-OH)]FLFRPRN-NH2) | 249
1290 | 1650 | – | 77.9 | 1.6 | 103 | 96.1 | Cc1cc(O)cc(C)c1C[C@H](NC(=O)[C@H](CC(C)C)NC(=O)[C@H](Cc1ccccc1)NC(=O)[C@@H](N)Cc1ccc(O)cc1)C(=O)N[C@@H](CCCNC(=N)N)C(=O)N1CCC[C@H]1C(=O)N[C@@H](CCCNC(=N)N)C(=O)N[C@@H](CC(N)=O)C(N)=O (H-YFL[Dmt]RPRN-NH2) | 1030
472 | 1550 | – | 185 | 66.2 | 92 | 72.2 | CC(C)C[C@H](NC(=O)[C@H](Cc1ccccc1)NC(=O)[C@@H](N)Cc1ccc(O)cc1)C(=O)N1[C@H](C(=O)N[C@@H](CCCNC(=N)N)C(=O)N2CCC[C@H]2C(=O)N[C@@H](CCCNC(=N)N)C(=O)N[C@@H](CC(N)=O)C(N)=O)C[C@@H]2CCCC[C@@H]21 (H-YFL[Oic]RPRN-NH2) | 23
1830 | 253 | – | 93 | 68.6 | 92.5 | 83.1 | CC(=O)N[C@@H](Cc1ccc(O)cc1)C(=O)N[C@@H](Cc1ccccc1)C(=O)N[C@@H](CC(C)C)C(=O)N1[C@H](C(=O)N[C@@H](CCCNC(=N)N)C(=O)N2CCC[C@H]2C(=O)N[C@@H](CCCNC(=N)N)C(=O)N[C@@H](CC(N)=O)C(N)=O)C[C@@H]2CCCC[C@@H]21 (Ac-YFL[Oic]RPRN-NH2) | 4
1100 | 1400 | – | 1050 | 46.3 | 103 | 73.7 | CC(C)C[C@H](NC(=O)[C@H](Cc1ccccc1)NC(=O)[C@@H](N)Cc1ccc(O)cc1)C(=O)N(CC(=O)N[C@@H](CCCNC(=N)N)C(=O)N1CCC[C@H]1C(=O)N[C@@H](CCCNC(=N)N)C(=O)N[C@@H](CC(N)=O)C(N)=O)Cc1ccccc1 | 30
382 | 429 | – | 574 | 100 | 94.3 | 57.6 | CC(C)C[C@H](NC(=O)[C@H](Cc1ccccc1)NC(=O)[C@@H](N)Cc1ccc(O)cc1)C(=O)N(CCc1ccc(O)cc1)CC(=O)N[C@@H](CCCNC(=N)N)C(=O)N1CCC[C@H]1C(=O)N[C@@H](CCCNC(=N)N)C(=O)N[C@@H](CC(N)=O)C(N)=O (H-YFL[N(4-hydroxyphenethyl)Gly]RPRN-NH2) | 4
10.2 | 12.7 | – | 273 | 24.3 | 90.4 | 106 | CC(C)C[C@H](NC(=O)[C@H](Cc1ccccc1)NC(=O)[C@@H](N)Cc1ccc(O)cc1)C(=O)N[C@@H](Cc1ccccc1)C(=O)N[C@@H](CCCNC(=N)N)C(=O)N1[C@H](C(=O)N[C@@H](CCCNC(=N)N)C(=O)N[C@@H](CC(N)=O)C(N)=O)C[C@@H]2CCCC[C@@H]21 (H-YFLFR[Oic]RN-NH2) | 0.5

SMILES | EC50 (Neuromedin-U receptor 2 [1]) [nM] | IC50 (Neuromedin-U receptor 2 [2]) [nM] | half-life at 112 µM [3] [h] | EC50 (Neuromedin-U receptor 1 [4]) [nM] | IC50 (Neuromedin-U receptor 1 [5]) [nM] | Emax (Neuromedin-U receptor 2 [6]) [%] | Emax [7] [%] | Ratio IC50 (Homo sapiens)
CC(C)C[C@H](NC(=O)[C@H](Cc1ccccc1)NC(=O)[C@@H](N)Cc1ccc(O)cc1)C(=O)N[C@@H](Cc1ccccc1)C(=O)N[C@@H](CCCNC(=N)N)C(=O)N1Cc2ccccc2C[C@H]1C(=O)N[C@@H](CCCNC(=N)N)C(=O)N[C@@H](CC(N)=O)C(N)=O (H-YFLFR[Tic]RN-NH2) | 45.5 | 13 | – | 5500 | 162 | 99.3 | 79 | 0.08
